From ChEMBL document CHEMBL5058577, “EUbOPEN Chemogenomics Library 2 (Multiplex)” (2022)
Non-standard residues stand in square brackets, D forms with d. Residues, ends and D or L forms follow the SMILES beside them.

System: Fibroblast
Test: Multiplex assay against human fibroblast
Assay type: toxicity, cell-based
Outline: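 Cells were classed with CellPathfinder machine-learning gating, first as Hoechst high-intensity objects or normal cells, then (normal cells) as healthy, pyknosed or fragmented nuclei, and finally (pyknosed cells) as mitotic or apoptotic. Staining of live cells at seeding used Hoechst33342, BioTracker Green Microtubule Cytoskeleton Dye, MitoTracker Red and Annexin V Alexa Fluor 680, with imaging on a CQ1 microscope at 37°C and 5% CO2 after compound addition. Tubulin, mitochondrial-mass and membrane-permeability phenotypes are per cents of healthy-nucleus cells.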

[1] = 12 h, 1 µM, compound concentration 1 uM, replicate 1
[2] = 12 h, 1 µM, compound concentration 1 uM, replicate 2
[3] = 12 h, 10 µM, compound concentration 10 uM, replicate 1
[4] = 12 h, 10 µM, compound concentration 10 uM, replicate 2
[5] = 24 h, 1 µM, compound concentration 1 uM, replicate 1
[6] = 24 h, 1 µM, compound concentration 1 uM, replicate 2
[7] = 24 h, 10 µM, compound concentration 10 uM, replicate 1
[8] = 24 h, 10 µM, compound concentration 10 uM, replicate 2
[9] = 48 h, 1 µM, compound concentration 1 uM, replicate 1
[10] = 48 h, 1 µM, compound concentration 1 uM, replicate 2
[11] = 48 h, 10 µM, compound concentration 10 uM, replicate 1
[12] = 48 h, 10 µM, compound concentration 10 uM, replicate 2

## CC(C)C[C@@H]1NC(=O)[C@@H](C(C)C)NC(=O)[C@@H]2CCCN2C(=O)[C@@H](CC(=O)O)NC(=O)[C@@H](Cc2c[nH]c3ccccc23)NC1=O [BQ-123] (cyclo(L[dW][dD]P[dV]))
[1]
  Population Apoptotic (%): 57%
  Population Fragmented Nuclei (%): 18%
  Population Healthy Nuclei (%): 68%
  Population Hoechst High Intensity Objects (%): 0%
  Population Membrane Permeable-Phenotype (%): 1%
  Population Mitochondria Different-Phenotype (%): 11%
  Population Mitotic Cells (%): 42%
  Population Normal (%): 100%
  Population Pyknosed Nuclei (%): 13%
  Population Tubulin-Different-Phenotype (%): 31%
  Total Cell Count: 105
[2]
  Population Apoptotic (%): 21%
  Population Fragmented Nuclei (%): 22%
  Population Healthy Nuclei (%): 58%
  Population Hoechst High Intensity Objects (%): 3%
  Population Membrane Permeable-Phenotype (%): 5%
  Population Mitochondria Different-Phenotype (%): 2%
  Population Mitotic Cells (%): 78%
  Population Normal (%): 96%
  Population Pyknosed Nuclei (%): 18%
  Total Cell Count: 157
[3]
  Population Apoptotic (%): 48%
  Population Fragmented Nuclei (%): 15%
  Population Healthy Nuclei (%): 65%
  Population Hoechst High Intensity Objects (%): 2%
  Population Membrane Permeable-Phenotype (%): 0%
  Population Mitochondria Different-Phenotype (%): 9%
  Population Mitotic Cells (%): 52%
  Population Normal (%): 97%
  Population Pyknosed Nuclei (%): 18%
  Population Tubulin-Different-Phenotype (%): 33%
  Total Cell Count: 136
[4]
  Population Apoptotic (%): 33%
  Population Fragmented Nuclei (%): 30%
  Population Healthy Nuclei (%): 48%
  Population Membrane Permeable-Phenotype (%): 4%
  Population Mitochondria Different-Phenotype (%): 3%
  Population Mitotic Cells (%): 66%
  Population Pyknosed Nuclei (%): 20%
  Population Tubulin-Different-Phenotype (%): 46%
  Total Cell Count: 134
[5]
  Population Apoptotic (%): 53%
  Population Fragmented Nuclei (%): 19%
  Population Healthy Nuclei (%): 66%
  Population Hoechst High Intensity Objects (%): 1%
  Population Membrane Permeable-Phenotype (%): 0%
  Population Mitochondria Different-Phenotype (%): 5%
  Population Mitotic Cells (%): 46%
  Population Normal (%): 98%
  Population Pyknosed Nuclei (%): 14%
  Population Tubulin-Different-Phenotype (%): 24%
  Total Cell Count: 107
[6]
  Population Apoptotic (%): 24%
  Population Fragmented Nuclei (%): 23%
  Population Healthy Nuclei (%): 57%
  Population Hoechst High Intensity Objects (%): 6%
  Population Membrane Permeable-Phenotype (%): 3%
  Population Mitochondria Different-Phenotype (%): 3%
  Population Mitotic Cells (%): 75%
  Population Normal (%): 93%
  Population Pyknosed Nuclei (%): 18%
  Population Tubulin-Different-Phenotype (%): 25%
  Total Cell Count: 166
[7]
  Population Apoptotic (%): 50%
  Population Fragmented Nuclei (%): 19%
  Population Healthy Nuclei (%): 64%
  Population Hoechst High Intensity Objects (%): 8%
  Population Membrane Permeable-Phenotype (%): 1%
  Population Mitochondria Different-Phenotype (%): 5%
  Population Mitotic Cells (%): 50%
  Population Normal (%): 91%
  Population Pyknosed Nuclei (%): 15%
  Population Tubulin-Different-Phenotype (%): 32%
  Total Cell Count: 123
[8]
  Population Apoptotic (%): 29%
  Population Fragmented Nuclei (%): 27%
  Population Healthy Nuclei (%): 50%
  Population Hoechst High Intensity Objects (%): 0%
  Population Membrane Permeable-Phenotype (%): 11%
  Population Mitochondria Different-Phenotype (%): 3%
  Population Mitotic Cells (%): 70%
  Population Normal (%): 99%
  Population Pyknosed Nuclei (%): 22%
  Population Tubulin-Different-Phenotype (%): 50%
[9]
  Population Apoptotic (%): 50%
  Population Fragmented Nuclei (%): 18%
  Population Healthy Nuclei (%): 70%
  Population Hoechst High Intensity Objects (%): 3%
  Population Membrane Permeable-Phenotype (%): 0%
  Population Mitochondria Different-Phenotype (%): 12%
  Population Mitotic Cells (%): 50%
  Population Normal (%): 96%
  Population Pyknosed Nuclei (%): 11%
  Population Tubulin-Different-Phenotype (%): 25%
  Total Cell Count: 109
[10]
  Population Apoptotic (%): 52%
  Population Fragmented Nuclei (%): 28%
  Population Healthy Nuclei (%): 56%
  Population Hoechst High Intensity Objects (%): 4%
  Population Membrane Permeable-Phenotype (%): 2%
  Population Mitochondria Different-Phenotype (%): 4%
  Population Mitotic Cells (%): 48%
  Population Normal (%): 95%
  Population Pyknosed Nuclei (%): 15%
  Population Tubulin-Different-Phenotype (%): 39%
  Total Cell Count: 172
[11]
  Population Apoptotic (%): 70%
  Population Fragmented Nuclei (%): 26%
  Population Healthy Nuclei (%): 59%
  Population Hoechst High Intensity Objects (%): 5%
  Population Membrane Permeable-Phenotype (%): 1%
  Population Mitochondria Different-Phenotype (%): 5%
  Population Mitotic Cells (%): 29%
  Population Normal (%): 94%
  Population Pyknosed Nuclei (%): 13%
  Population Tubulin-Different-Phenotype (%): 38%
  Total Cell Count: 129
[12]
  Population Apoptotic (%): 46%
  Population Fragmented Nuclei (%): 45%
  Population Healthy Nuclei (%): 42%
  Population Hoechst High Intensity Objects (%): 6%
  Population Membrane Permeable-Phenotype (%): 9%
  Population Mitochondria Different-Phenotype (%): 3%
  Population Mitotic Cells (%): 53%
  Population Normal (%): 93%
  Population Pyknosed Nuclei (%): 12%
  Population Tubulin-Different-Phenotype (%): 51%
  Total Cell Count: 130

## O=c1ccc2ccc(OCCCCN3CCN(c4cccc5sccc45)CC3)cc2[nH]1 [BREXPIPRAZOLE]
[1]
  Population Apoptotic (%): 56%
  Population Fragmented Nuclei (%): 17%
  Population Healthy Nuclei (%): 62%
  Population Hoechst High Intensity Objects (%): 2%
  Population Membrane Permeable-Phenotype (%): 0%
  Population Mitochondria Different-Phenotype (%): 5%
  Population Mitotic Cells (%): 44%
  Population Normal (%): 97%
  Population Pyknosed Nuclei (%): 20%
  Population Tubulin-Different-Phenotype (%): 41%
  Total Cell Count: 126
[2]
  Population Apoptotic (%): 48%
  Population Fragmented Nuclei (%): 33%
  Population Healthy Nuclei (%): 44%
  Population Hoechst High Intensity Objects (%): 5%
  Population Membrane Permeable-Phenotype (%): 2%
  Population Mitochondria Different-Phenotype (%): 15%
  Population Mitotic Cells (%): 51%
  Population Normal (%): 94%
  Population Pyknosed Nuclei (%): 21%
  Population Tubulin-Different-Phenotype (%): 73%
  Total Cell Count: 169
[3]
  Population Apoptotic (%): 68%
  Population Fragmented Nuclei (%): 16%
  Population Healthy Nuclei (%): 64%
  Population Hoechst High Intensity Objects (%): 1%
  Population Membrane Permeable-Phenotype (%): 0%
  Population Mitochondria Different-Phenotype (%): 39%
  Population Mitotic Cells (%): 31%
  Population Normal (%): 98%
  Population Pyknosed Nuclei (%): 19%
  Population Tubulin-Different-Phenotype (%): 83%
  Total Cell Count: 203
[4]
  Population Apoptotic (%): 45%
  Population Fragmented Nuclei (%): 30%
  Population Healthy Nuclei (%): 49%
  Population Hoechst High Intensity Objects (%): 11%
  Population Membrane Permeable-Phenotype (%): 2%
  Population Mitochondria Different-Phenotype (%): 25%
  Population Mitotic Cells (%): 54%
  Population Normal (%): 88%
  Population Pyknosed Nuclei (%): 20%
  Population Tubulin-Different-Phenotype (%): 81%
  Total Cell Count: 243
[5]
  Population Apoptotic (%): 56%
  Population Fragmented Nuclei (%): 17%
  Population Healthy Nuclei (%): 69%
  Population Hoechst High Intensity Objects (%): 1%
  Population Membrane Permeable-Phenotype (%): 0%
  Population Mitochondria Different-Phenotype (%): 8%
  Population Mitotic Cells (%): 43%
  Population Normal (%): 98%
  Population Pyknosed Nuclei (%): 13%
  Population Tubulin-Different-Phenotype (%): 43%
  Total Cell Count: 122
[6]
  Population Apoptotic (%): 33%
  Population Fragmented Nuclei (%): 32%
  Population Healthy Nuclei (%): 52%
  Population Hoechst High Intensity Objects (%): 3%
  Population Membrane Permeable-Phenotype (%): 2%
  Population Mitochondria Different-Phenotype (%): 14%
  Population Mitotic Cells (%): 66%
  Population Normal (%): 96%
  Population Pyknosed Nuclei (%): 14%
  Population Tubulin-Different-Phenotype (%): 76%
  Total Cell Count: 173
[7]
  Population Apoptotic (%): 58%
  Population Fragmented Nuclei (%): 13%
  Population Healthy Nuclei (%): 54%
  Population Hoechst High Intensity Objects (%): 13%
  Population Membrane Permeable-Phenotype (%): 0%
  Population Mitochondria Different-Phenotype (%): 63%
  Population Mitotic Cells (%): 41%
  Population Normal (%): 86%
  Population Pyknosed Nuclei (%): 31%
  Population Tubulin-Different-Phenotype (%): 85%
  Total Cell Count: 218
[8]
  Population Apoptotic (%): 65%
  Population Fragmented Nuclei (%): 30%
  Population Healthy Nuclei (%): 40%
  Population Hoechst High Intensity Objects (%): 19%
  Population Mitochondria Different-Phenotype (%): 34%
  Population Mitotic Cells (%): 34%
  Population Normal (%): 80%
  Population Pyknosed Nuclei (%): 28%
  Population Tubulin-Different-Phenotype (%): 71%
  Total Cell Count: 239
[9]
  Population Apoptotic (%): 62%
  Population Fragmented Nuclei (%): 24%
  Population Healthy Nuclei (%): 62%
  Population Hoechst High Intensity Objects (%): 4%
  Population Membrane Permeable-Phenotype (%): 0%
  Population Mitochondria Different-Phenotype (%): 10%
  Population Mitotic Cells (%): 37%
  Population Normal (%): 95%
  Population Pyknosed Nuclei (%): 12%
  Population Tubulin-Different-Phenotype (%): 52%
  Total Cell Count: 133
[10]
  Population Apoptotic (%): 60%
  Population Fragmented Nuclei (%): 42%
  Population Healthy Nuclei (%): 51%
  Population Membrane Permeable-Phenotype (%): 1%
  Population Mitochondria Different-Phenotype (%): 9%
  Population Mitotic Cells (%): 40%
  Population Pyknosed Nuclei (%): 5%
  Population Tubulin-Different-Phenotype (%): 67%
  Total Cell Count: 175
[11]
  Population Apoptotic (%): 62%
  Population Fragmented Nuclei (%): 18%
  Population Healthy Nuclei (%): 50%
  Population Hoechst High Intensity Objects (%): 34%
  Population Membrane Permeable-Phenotype (%): 0%
  Population Mitochondria Different-Phenotype (%): 60%
  Population Mitotic Cells (%): 37%
  Population Normal (%): 65%
  Population Pyknosed Nuclei (%): 31%
  Population Tubulin-Different-Phenotype (%): 88%
  Total Cell Count: 208
[12]
  Population Apoptotic (%): 44%
  Population Fragmented Nuclei (%): 30%
  Population Healthy Nuclei (%): 43%
  Population Mitochondria Different-Phenotype (%): 20%
  Population Mitotic Cells (%): 55%
  Population Pyknosed Nuclei (%): 26%
  Population Tubulin-Different-Phenotype (%): 55%
  Total Cell Count: 317
